This note sets out measurements from ChEMBL document CHEMBL4130370, “Discovery of 5,6-diaryl-1,2,4-triazines hybrids as potential apoptosis inducers” (Eur J Med Chem, 2017).

Common to all, as to assay type: functional, cell-based
One assay deals with MGC-803. As to the kind of experiment: Antiproliferative activity against human MGC803 cells after 48 hrs by MTT assay. As to conditions: MGC-803, 48 h. Summed up:
(§1)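 Cells exposed to compounds for 48 h, then read by MTT. IC50 is the concentration giving 50% inhibition of tumour cell proliferation, taken from dose-response curves. Values are means±SD of three independent experiments. 5-FU was the reference drug.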

Another assay deals with ECa-109 cell line. As to the kind of experiment: Antiproliferative activity against human EC109 cells after 48 hrs by MTT assay. As to conditions: ECa-109, 48 h. The procedure, abridged: as §1
In general terms: Formazan colour is commonly taken as a measure of viable cells.

For another assay, the system named is PC-3. As to the kind of experiment: Antiproliferative activity against human PC3 cells after 48 hrs by MTT assay. The conditions noted are these: PC-3, 48 h. The procedure, abridged:
as §1

In general, IC50 refers to the concentration that gives 50% inhibition. As to `COc1ccc(Cn2cc(CSc3nnc(-c4ccccc4)c(-c4ccccc4)n3)nn2)cc1`, the IC50 was found to be 22.7 µM in the assay with MGC-803, 28.4 µM in the assay with ECa-109 cell line and 27.5 µM with PC-3.

Turning to `COc1ccc(-c2coc3cc(OCCCn4cc(CSc5nnc(-c6ccccc6)c(-c6ccccc6)n5)nn4)ccc3c2=O)cc1`, the IC50 with MGC-803 was greater than 100 µM; in the assay with ECa-109 cell line, greater than 100 µM; with PC-3, 10.2 µM.

As for `O=c1cc(OCCCn2cc(CSc3nnc(-c4ccccc4)c(-c4ccccc4)n3)nn2)c2ccccc2o1`, the values for the IC50 in the assay on MGC-803, in the assay with ECa-109 cell line and in the assay with PC-3 were greater than 100 µM, greater than 100 µM and 57.8 µM, respectively.

Regarding `C#CCSc1nnc(-c2ccccc2)c(-c2ccccc2)n1`, the IC50 with MGC-803, in the assay with ECa-109 cell line and in the assay with PC-3 was greater than 100 µM throughout.

As for `CC(=O)CSc1nnc(-c2ccccc2)c(-c2ccccc2)n1`, the IC50 in the assay on MGC-803, with ECa-109 cell line and with PC-3 was greater than 100 µM in each case.

For `NS(=O)(=O)c1ccc(-n2cc(CSc3nnc(-c4ccccc4)c(-c4ccccc4)n3)nn2)cc1`, the IC50 with MGC-803, with ECa-109 cell line and with PC-3 was greater than 100 µM in each case.

Consider `COc1ccc(C(=O)/C=C/c2ccc(-n3cc(CSc4nnc(-c5ccccc5)c(-c5ccccc5)n4)nn3)cc2)cc1`, for which the concentration for half-maximal inhibition (IC50) in the assay with MGC-803 is 36.7 µM; in the assay with ECa-109 cell line it was greater than 100 µM; with PC-3, greater than 100 µM.

With `Brc1ccc(Cn2cc(CSc3nnc(-c4ccccc4)c(-c4ccccc4)n3)nn2)cc1`, the values for the IC50 with MGC-803, with ECa-109 cell line and in the assay on PC-3 were greater than 100 µM, greater than 100 µM and 22 µM, respectively.
